Laboratory results from ChEMBL document CHEMBL3232894, “Discovery of AMG 925, a FLT3 and CDK4 dual kinase inhibitor with preferential affinity for the activated state of FLT3” (J Med Chem, 2014).

Experiments:
[1] = target: Cyclin-dependent kinase 4/cyclin D1 (Homo sapiens, UniProt P11802); assay: Inhibition of CDK4/cyclin D1 (unknown origin) using Rb as substrate after 60 mins by scintillation counting analysis in presence of [r-33P]ATP; type: protein-complex assay
CYP3A4 = CYP3A4 (Homo sapiens, UniProt P08684); assay: Inhibition of CYP3A4 (unknown origin) at 3 uM; type: ADME
Sequence of CYP3A4 (P08684 whole entry): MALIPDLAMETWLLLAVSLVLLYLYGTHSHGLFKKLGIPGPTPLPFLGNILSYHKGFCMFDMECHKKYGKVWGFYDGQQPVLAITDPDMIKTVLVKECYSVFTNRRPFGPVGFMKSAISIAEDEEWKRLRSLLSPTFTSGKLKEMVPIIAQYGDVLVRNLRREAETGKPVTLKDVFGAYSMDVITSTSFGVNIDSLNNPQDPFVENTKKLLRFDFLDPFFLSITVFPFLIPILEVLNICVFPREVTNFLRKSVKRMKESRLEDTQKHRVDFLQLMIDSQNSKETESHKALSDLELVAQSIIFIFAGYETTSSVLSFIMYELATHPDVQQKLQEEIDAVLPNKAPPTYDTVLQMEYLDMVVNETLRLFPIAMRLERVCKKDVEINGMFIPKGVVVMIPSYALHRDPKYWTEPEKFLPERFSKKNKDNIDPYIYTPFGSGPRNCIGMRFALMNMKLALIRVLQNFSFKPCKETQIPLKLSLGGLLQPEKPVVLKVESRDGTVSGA

COLO 205 = assay: Antiproliferative activity against Rb-positive human COLO205 cells assessed as incorporation of [14C]thymidine into DNA after 72 hrs by beta-plate counting analysis
MOLM-13 [2] = assay: Antiproliferative activity against human MOLM13 cells harboring FLT3 ITD mutant assessed as incorporation of [3H]thymidine into DNA after 72 hrs by beta-plate counting analysis; type: functional, cell-based
[3] = target: T1, Receptor-type tyrosine-protein kinase FLT3 (Homo sapiens, UniProt P36888); assay: Inhibition of GST-fused human FLT3 cytoplasmic domain (amino acids 564 to 993) using Ulight-JAK1 as substrate after 1 hr by TR-FRET assay
T1 sequence (P36888 whole entry): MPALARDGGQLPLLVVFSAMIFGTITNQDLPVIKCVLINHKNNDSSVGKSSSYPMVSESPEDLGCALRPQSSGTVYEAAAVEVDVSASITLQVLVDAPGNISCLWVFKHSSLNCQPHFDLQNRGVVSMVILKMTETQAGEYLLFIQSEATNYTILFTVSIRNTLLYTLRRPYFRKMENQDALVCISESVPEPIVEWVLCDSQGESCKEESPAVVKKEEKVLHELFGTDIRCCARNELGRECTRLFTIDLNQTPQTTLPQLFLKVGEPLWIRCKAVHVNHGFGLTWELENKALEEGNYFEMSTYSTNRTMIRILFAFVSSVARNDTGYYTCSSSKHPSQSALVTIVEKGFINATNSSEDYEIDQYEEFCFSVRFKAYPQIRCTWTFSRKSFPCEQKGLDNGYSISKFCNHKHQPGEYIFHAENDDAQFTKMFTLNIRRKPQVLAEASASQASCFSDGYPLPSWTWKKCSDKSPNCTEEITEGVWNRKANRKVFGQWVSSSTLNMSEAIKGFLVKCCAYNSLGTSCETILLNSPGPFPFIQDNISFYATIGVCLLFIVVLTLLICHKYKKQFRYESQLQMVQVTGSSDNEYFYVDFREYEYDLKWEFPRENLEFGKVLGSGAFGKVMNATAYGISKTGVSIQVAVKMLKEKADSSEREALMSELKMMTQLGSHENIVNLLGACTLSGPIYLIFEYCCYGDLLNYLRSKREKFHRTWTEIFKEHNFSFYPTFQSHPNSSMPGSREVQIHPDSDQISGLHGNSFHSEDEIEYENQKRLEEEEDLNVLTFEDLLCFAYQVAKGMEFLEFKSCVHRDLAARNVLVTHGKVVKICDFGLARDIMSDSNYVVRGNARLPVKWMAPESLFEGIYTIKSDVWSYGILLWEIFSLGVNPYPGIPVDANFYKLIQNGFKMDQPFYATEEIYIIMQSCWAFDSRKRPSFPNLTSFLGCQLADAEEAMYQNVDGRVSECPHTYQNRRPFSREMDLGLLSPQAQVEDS

[4] = target: Cyclin-dependent kinase 1/cyclin B1 (Homo sapiens, UniProt P06493); assay: Inhibition of CDK1/cyclin B (unknown origin) using histone H1 as substrate after 60 mins by scintillation counting analysis in presence of [r-33P]ATP; type: protein-complex assay
Sequence of Cyclin-dependent kinase 1/cyclin B1 (P06493 whole entry): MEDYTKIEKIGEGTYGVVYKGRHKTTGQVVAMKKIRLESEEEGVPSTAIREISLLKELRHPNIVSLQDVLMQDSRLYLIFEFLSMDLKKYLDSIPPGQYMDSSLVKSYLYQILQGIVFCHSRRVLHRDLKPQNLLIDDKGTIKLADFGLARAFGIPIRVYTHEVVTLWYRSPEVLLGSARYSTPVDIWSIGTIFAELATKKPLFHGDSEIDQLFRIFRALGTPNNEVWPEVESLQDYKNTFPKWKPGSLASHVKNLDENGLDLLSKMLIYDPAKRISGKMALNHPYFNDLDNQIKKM
Sequence of Cyclin-dependent kinase 1/cyclin B1 (P14635 whole entry, further chain): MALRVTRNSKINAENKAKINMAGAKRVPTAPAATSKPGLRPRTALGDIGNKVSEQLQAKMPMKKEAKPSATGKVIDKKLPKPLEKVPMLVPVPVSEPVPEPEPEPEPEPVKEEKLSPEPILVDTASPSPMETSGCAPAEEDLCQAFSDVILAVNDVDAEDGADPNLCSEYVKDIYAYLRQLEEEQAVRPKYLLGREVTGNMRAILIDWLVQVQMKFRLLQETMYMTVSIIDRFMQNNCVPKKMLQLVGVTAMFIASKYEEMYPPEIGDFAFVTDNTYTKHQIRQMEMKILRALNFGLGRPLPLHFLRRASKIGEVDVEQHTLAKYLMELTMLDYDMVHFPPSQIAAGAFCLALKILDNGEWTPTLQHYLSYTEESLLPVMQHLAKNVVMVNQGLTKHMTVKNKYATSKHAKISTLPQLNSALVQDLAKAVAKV

[5] = Antiproliferative activity against Rb-negative human MDA-MB-436 cells assessed as incorporation of [3H]thymidine into DNA after 72 hrs by beta-plate counting analysis; type: functional
[6] = Oral bioavailability in rat; type: ADME, organism-based; settings: in vivo
How it was run: (§1)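 Intravenous and oral (gavage, solution) PK in rat, dog and cynomolgus monkey. The rat vehicle for both routes was water/acetate/tween at pH 4, 96/3/1 (v/v/v). Dog and monkey iv doses used 40% PG aqueous solution at pH 2, and their oral doses used 20% captisol aqueous solution.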

[7] = Clearance in iv dosed rat; type: ADME, organism-based; settings: in vivo; how it was run: as §1
Cytochrome P450 3A4 = Cytochrome P450 3A4 (Homo sapiens, UniProt P08684); assay: Inhibition of CYP3A4 (unknown origin); type: ADME
Sequence of Cytochrome P450 3A4 (P08684 whole entry): as the sequence (P08684 whole entry) above

MOLM-13 [8] = assay: Induction of apoptosis in sorafenib-resistant human MOLM13 cells harboring FLT3 ITD+D835Y mutant at 1 uM after 48 hrs by Annexin V/Sytox Green staining based flow cytometry; type: functional
How it was run: (§2)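 MOLM13, sorafenib-resistant MOLM13 and U937 cells were each exposed to compound at 1 μM for 48 h. Cells were then stained with Annexin V/Sytox Green and analysed by flow cytometry. Readout is apoptotic cells as a percentage of all cells analysed.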

U-937 [9] = assay: Induction of apoptosis in human U937 cells harboring wild type FLT3 at 1 uM after 48 hrs by Annexin V/Sytox Green staining based flow cytometry; type: functional; how it was run: as §2
MOLM-13 [10] = assay: cells; settings: Homo sapiens
MOLM-13 [11] = assay: Induction of apoptosis in human MOLM13 cells harboring FLT3 ITD mutant at 1 uM after 48 hrs by Annexin V/Sytox Green staining based flow cytometry; type: functional; how it was run: as §2
U-937 [12] = assay: Antiproliferative activity against human U937 cells assessed as incorporation of [3H]thymidine into DNA after 72 hrs by beta-plate counting analysis
[13] = Drug uptake in CrTac:NCR-Foxn1nu (NCR) nude mouse at 150 mg/kg, po after 3 hrs; type: ADME, organism-based; design: dose 150 mg/kg, route oral; settings: in vivo, read-out: Drug uptake
How it was run: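 Total plasma drug concentration in mouse PK studies, taken 3 h after a 150 mg/kg oral dose.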

Sequence of Cyclin-dependent kinase 4/cyclin D1 (P11802 whole entry): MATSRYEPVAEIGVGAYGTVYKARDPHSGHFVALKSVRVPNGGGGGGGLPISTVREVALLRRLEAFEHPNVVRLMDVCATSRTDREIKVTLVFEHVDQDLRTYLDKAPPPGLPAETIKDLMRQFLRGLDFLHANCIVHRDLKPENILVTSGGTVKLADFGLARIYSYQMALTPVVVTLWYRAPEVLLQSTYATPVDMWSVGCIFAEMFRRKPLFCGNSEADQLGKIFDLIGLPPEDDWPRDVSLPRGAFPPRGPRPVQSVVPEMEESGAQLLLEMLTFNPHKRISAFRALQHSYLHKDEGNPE
Sequence of Cyclin-dependent kinase 4/cyclin D1 (P24385 whole entry, further chain): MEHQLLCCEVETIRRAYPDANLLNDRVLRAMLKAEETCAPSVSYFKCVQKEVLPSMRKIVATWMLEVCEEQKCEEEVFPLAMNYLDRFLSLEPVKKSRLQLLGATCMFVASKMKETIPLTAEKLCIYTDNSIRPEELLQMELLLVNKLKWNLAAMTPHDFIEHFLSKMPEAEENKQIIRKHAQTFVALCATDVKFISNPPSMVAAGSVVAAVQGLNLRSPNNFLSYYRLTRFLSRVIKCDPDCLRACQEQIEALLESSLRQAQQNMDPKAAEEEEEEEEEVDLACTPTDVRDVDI

SMILES	IC50 [1]	inhibition at 3 µM (CYP3A4)	IC50 (COLO 205)	IC50 (MOLM-13 [2])	IC50 [3]	IC50 [4]	IC50 [5]	bioavailability [6]	clearance [7]	IC50 (Cytochrome P450 3A4)	Activity (MOLM-13 [8])	Activity (U-937 [9])	IC50 (MOLM-13 [10])	Activity (MOLM-13 [11])	IC50 (U-937 [12])	concentration at 3 h [13]
CC1(C)CCCC(n2c3cnccc3c3cnc(Nc4ccc(N5CCNCC5)cn4)nc32)C1 (configuration not stated)	0.003 µM	90%	0.033 µM	0.01 µM	0.003 µM	2.96 µM	1.62 µM	–	–	–	–	–	–	–	–	–
N#Cc1nccc2c3cnc(Nc4ccc(N5CCNCC5)cn4)nc3n(C3CCCC3)c12	0.027 µM	–	0.35 µM	0.062 µM	0.046 µM	30 µM	1.38 µM	–	–	–	–	–	–	–	–	–
C[C@H]1CC[C@H](n2c3cnccc3c3cnc(Nc4ccc(N5CCNCC5)nc4)nc32)CC1	0.003 µM	–	0.007 µM	0.005 µM	0.0003 µM	0.024 µM	0.038 µM	–	–	–	–	–	–	–	–	–
C[C@H]1CC[C@H](n2c3cnccc3c3cnc(Nc4ccc(N5CCNCC5)nn4)nc32)CC1	0.002 µM	–	0.022 µM	0.013 µM	0.006 µM	1.53 µM	1.01 µM	11%	0.35 L/h/kg	–	–	–	–	–	–	–
C[C@@H](CO)n1c2cnccc2c2cnc(Nc3ccc(N4CCNCC4)cn3)nc21	0.04 µM	17%	1.24 µM	–	0.043 µM	12.8 µM	30 µM	–	–	> 10 µM	–	–	–	–	–	–
c1cc2c3cnc(Nc4ccc(N5CCNCC5)cn4)nc3n(C3CCCC3)c2cn1	0.003 µM	90%	0.025 µM	0.005 µM	0.014 µM	3 µM	1.76 µM	9.4%	0.98 L/h/kg	0.55 µM	–	–	–	–	–	–
CC(=O)c1c(C)c2cnc(Nc3ccc(N4CCNCC4)cn3)nc2n(C2CCCC2)c1=O [PALBOCICLIB]	–	–	0.036 µM	0.096 µM	–	–	–	–	–	–	8.35%	9.09%	0.096 µM	16.95%	0.14 µM	–
CNC(=O)c1cc(Oc2ccc(NC(=O)Nc3ccc(Cl)c(C(F)(F)F)c3)cc2)ccn1 [SORAFENIB]	–	–	> 3 µM	0.005 µM	–	–	–	–	–	–	5.16%	8.76%	> 3 µM	84.6%	> 3 µM	–
COc1nc(Nc2ncc3c4ccncc4n([C@H]4CC[C@H](C)CC4)c3n2)ccc1N1CCC2(CCC(=O)N2)CC1	0.013 µM	–	0.044 µM	0.004 µM	0.0006 µM	1.06 µM	7.5 µM	65%	0.91 L/h/kg	–	–	–	–	–	–	–
c1cc2c3cnc(Nc4ccc(N5CCNCC5)cn4)nc3n(C3CCCCC3)c2cn1	0.005 µM	82%	0.032 µM	–	0.002 µM	6.53 µM	0.54 µM	–	–	–	–	–	–	–	–	–
C[C@H]1CC[C@H](n2c3cnccc3c3cnc(Nc4ccc(N5CCC6(CC5)CCS(=O)(=O)C6)nn4)nc32)CC1	0.004 µM	–	0.038 µM	0.032 µM	0.005 µM	1.63 µM	10 µM	38%	0.54 L/h/kg	–	–	–	–	–	–	11.6 µM
O=c1[nH]ccc2c3cnc(Nc4ccc(N5CCNCC5)cn4)nc3n(C3CCCC3)c12	0.005 µM	18%	0.12 µM	0.005 µM	0.017 µM	10 µM	2.1 µM	–	–	–	–	–	–	–	–	–
O[C@H]1CC[C@H](n2c3cnccc3c3cnc(Nc4ccc(N5CCNCC5)cn4)nc32)CC1	0.003 µM	70%	0.066 µM	0.025 µM	0.005 µM	3.41 µM	2.61 µM	–	–	–	–	–	–	–	–	–
Cc1nccc2c3cnc(Nc4ccc(N5CCNCC5)cn4)nc3n(C3CCCC3)c12	0.02 µM	< 10%	0.28 µM	0.005 µM	0.022 µM	2.26 µM	3.42 µM	–	–	> 10 µM	–	–	–	–	–	–
C[C@H]1CC[C@H](n2c3cnccc3c3cnc(Nc4ccc(N5CCN(C(=O)CO)CC5)nn4)nc32)CC1	0.003 µM	–	0.031 µM	0.037 µM	0.008 µM	1.05 µM	1.19 µM	22%	0.12 L/h/kg	–	–	–	–	–	–	10.9 µM
C[C@H]1CC[C@H](n2c3cnccc3c3cnc(Nc4ccc(N5CCC(N)CC5)cn4)nc32)CC1	0.002 µM	–	0.005 µM	0.008 µM	0.001 µM	0.41 µM	1.2 µM	–	–	–	–	–	–	–	–	–
CN(C)C1CCN(c2ccc(Nc3ncc4c5ccncc5n([C@H]5CC[C@H](C)CC5)c4n3)nc2)CC1	0.002 µM	–	0.01 µM	0.01 µM	0.002 µM	3.29 µM	1.25 µM	44%	2.1 L/h/kg	–	–	–	–	–	–	–
C[C@H]1CC[C@H](n2c3cnccc3c3cnc(Nc4ccc(N5CCC6(CCC(=O)N6)CC5)cn4)nc32)CC1	0.003 µM	–	0.031 µM	0.021 µM	0.003 µM	1.77 µM	7.23 µM	48%	1.3 L/h/kg	–	–	–	–	–	–	14.7 µM
Fc1nccc2c3cnc(Nc4ccc(N5CCNCC5)cn4)nc3n(C3CCCC3)c12	0.003 µM	< 10%	0.052 µM	0.021 µM	0.011 µM	7.56 µM	2.61 µM	–	2.1 L/h/kg	> 10 µM	–	–	–	–	–	–
CC1(C)CCC(n2c3cnccc3c3cnc(Nc4ccc(N5CCNCC5)cn4)nc32)CC1	0.001 µM	51%	0.028 µM	0.035 µM	0.017 µM	2.91 µM	2.01 µM	–	–	9.5 µM	–	–	–	–	–	–
C[C@H]1CC[C@H](n2c3cnccc3c3cnc(Nc4ccc(N5CCNCC5)cn4)nc32)CC1	0.007 µM	20%	0.02 µM	0.013 µM	0.002 µM	2.66 µM	1.21 µM	–	–	> 10 µM	–	–	–	–	–	–
CS(=O)(=O)CC1CCN(c2ccc(Nc3ncc4c5ccncc5n([C@H]5CC[C@H](C)CC5)c4n3)nn2)CC1	0.009 µM	–	0.019 µM	0.03 µM	0.008 µM	3.97 µM	10 µM	23%	0.2 L/h/kg	–	–	–	–	–	–	–
CC1CCC(n2c3cnccc3c3cnc(Nc4ccc(N5CCNCC5)cn4)nc32)CC1 (mixture of isomers)	0.001 µM	46%	0.055 µM	–	0.002 µM	5.2 µM	1.02 µM	–	–	–	–	–	–	–	–	–
c1cc2c3cnc(Nc4ccc(N5CCNCC5)cn4)nc3n(C3CCCC3)c2nn1	0.051 µM	< 10%	0.051 µM	–	0.095 µM	4.78 µM	7.05 µM	–	5.6 L/h/kg	> 10 µM	–	–	–	–	–	–
